Tests used:
Cannabinoid receptor 1 = Cannabinoid receptor 1 (Rattus norvegicus, UniProt P20272); assay: Displacement of [3H]CP-55940 from cannabinoid CB1 receptor in Sprague-Dawley rat cerebellar membrane by liquid scintillation spectrometry; set-up: species or system Cerebellum
Method in brief: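 Membranes from cerebella of male Sprague-Dawley rats (200–300 g), homogenized in TME (50 mM Tris-HCl, 1 mM EDTA, 3 mM MgCl₂, pH 7.4), spun 48,000g 30 min at 4 °C, resuspended, stored at −70 °C. Incubated 1 h at 30 °C with radioligand in TME plus 0.5% fatty-acid-free BSA. Filtered on PEI-soaked GF/B and washed; IC50 by nonlinear regression.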

Cannabinoid receptor 2 = Cannabinoid receptor 2 (Homo sapiens, UniProt P34972); assay: Displacement of [3H]WIN-55212-2 from human recombinant cannabinoid CB2 receptor expressed in CHOK1 cells by liquid scintillation spectrometry; assay type: cell-based, CHO-K1
Method in brief: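 CHO K-1 cells transfected with human CB2; membranes prepared as for brain tissue. Competition with 3 nM [3H]WIN55,212-2 in TME buffer (pH 7.4) with 0.5% fatty-acid-free BSA, 1 h at 30 °C. Filtered on 0.1% PEI-soaked GF/B, washed five times with ice-cold buffer plus 0.1% BSA, and counted by scintillation. IC50 by nonlinear regression.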

CHO-K1 = assay: Selectivity ratio of IC50 for human recombinant cannabinoid CB2 receptor expressed in CHOK1 cells to IC50 for cannabinoid CB1 receptor in Sprague-Dawley rat cerebellar membrane

Sequence of Cannabinoid receptor 1 (P20272 whole entry): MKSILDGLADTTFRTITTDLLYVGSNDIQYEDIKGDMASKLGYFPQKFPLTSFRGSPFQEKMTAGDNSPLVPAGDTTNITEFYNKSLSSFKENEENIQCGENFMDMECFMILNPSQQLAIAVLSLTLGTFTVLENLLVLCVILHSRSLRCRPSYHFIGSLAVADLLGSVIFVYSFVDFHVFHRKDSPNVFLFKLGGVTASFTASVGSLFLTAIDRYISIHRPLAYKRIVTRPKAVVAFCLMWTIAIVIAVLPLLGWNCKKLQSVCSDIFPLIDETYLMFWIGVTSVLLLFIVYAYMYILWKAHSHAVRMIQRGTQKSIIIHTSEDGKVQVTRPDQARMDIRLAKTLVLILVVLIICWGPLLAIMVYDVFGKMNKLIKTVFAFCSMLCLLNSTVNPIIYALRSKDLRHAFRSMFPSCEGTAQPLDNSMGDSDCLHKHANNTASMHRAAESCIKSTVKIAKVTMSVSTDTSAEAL
Sequence of Cannabinoid receptor 2 (P34972 whole entry): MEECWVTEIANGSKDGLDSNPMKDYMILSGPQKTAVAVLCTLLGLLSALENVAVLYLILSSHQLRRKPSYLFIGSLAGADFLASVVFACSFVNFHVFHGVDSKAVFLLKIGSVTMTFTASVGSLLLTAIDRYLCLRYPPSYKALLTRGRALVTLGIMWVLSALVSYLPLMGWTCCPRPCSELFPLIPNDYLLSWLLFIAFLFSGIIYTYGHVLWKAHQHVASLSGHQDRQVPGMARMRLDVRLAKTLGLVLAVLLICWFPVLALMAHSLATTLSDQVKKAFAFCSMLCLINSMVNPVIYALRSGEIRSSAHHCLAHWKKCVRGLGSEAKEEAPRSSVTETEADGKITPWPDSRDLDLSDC

SMILES | IC50 (Cannabinoid receptor 1) [nM] | IC50 (Cannabinoid receptor 2) [nM] | Ratio IC50 (CHO-K1)
CC(C)(C)c1nnc(-c2nn(-c3ccc(Cl)cc3Cl)c(-c3ccc(Cl)cc3)c2C(N)=O)o1 | 23.8 |  | 
CC(C)(C)c1nnc(-c2nn(-c3ccc(Cl)cc3Cl)c(-c3ccc(Cl)cc3)c2C(=O)N2CCCC2)o1 | 93.4 |  | 
CC(C)(C)c1nnc(-c2nn(-c3ccc(Cl)cc3Cl)c(-c3ccc(Br)cc3)c2C(=O)Nc2ccccc2)o1 | 1.35 | 386 | 286
CCNC(=O)c1c(-c2nnc(C(C)(C)C)o2)nn(-c2ccc(Cl)cc2Cl)c1-c1ccc(Cl)cc1 | 12.7 |  | 
CC(C)(C)c1nnc(-c2nn(-c3ccc(Cl)cc3Cl)c(-c3ccc(Cl)cc3)c2C(=O)NC2CCCC2)o1 | 7.25 |  | 
CNC(=O)c1c(-c2nnc(C(C)(C)C)o2)nn(-c2ccc(Cl)cc2Cl)c1-c1ccc(Cl)cc1 | 18.3 |  | 
CCN(CC)C(=O)c1c(-c2nnc(C(C)(C)C)o2)nn(-c2ccc(Cl)cc2Cl)c1-c1ccc(Cl)cc1 | 62.1 |  | 
CC(C)(C)c1nnc(-c2nn(-c3ccc(Cl)cc3Cl)c(-c3ccc(Cl)cc3)c2C(=O)NN2CCCCC2)o1 | 17.2 |  | 
CC(C)NC(=O)c1c(-c2nnc(C(C)(C)C)o2)nn(-c2ccc(Cl)cc2Cl)c1-c1ccc(Cl)cc1 | 9.31 |  | 
CN(C)C(=O)c1c(-c2nnc(C(C)(C)C)o2)nn(-c2ccc(Cl)cc2Cl)c1-c1ccc(Cl)cc1 | 13.4 |  | 
CC(C)(C)c1nnc(-c2nn(-c3ccc(Cl)cc3Cl)c(-c3ccc(Cl)cc3)c2C(=O)NC2CC2)o1 | 3.27 |  | 
CC(C)(C)c1nnc(-c2nn(-c3ccc(Cl)cc3Cl)c(-c3ccc(Cl)cc3)c2C(=O)Nc2ccccc2)o1 | 1.66 | 738 | 445
CCCCNC(=O)c1c(-c2nnc(C(C)(C)C)o2)nn(-c2ccc(Cl)cc2Cl)c1-c1ccc(Cl)cc1 | 17.8 |  | 
CC(=O)CNC(=O)c1c(-c2nnc(C(C)(C)C)o2)nn(-c2ccc(Cl)cc2Cl)c1-c1ccc(Cl)cc1 | 3.51 |  | 
CC(C)(C)c1nnc(-c2nn(-c3ccc(Cl)cc3Cl)c(-c3ccc(Cl)cc3)c2C(=O)Nc2ccccn2)o1 | 1.47 | 636 | 433
CCCNC(=O)c1c(-c2nnc(C(C)(C)C)o2)nn(-c2ccc(Cl)cc2Cl)c1-c1ccc(Cl)cc1 | 5.72 |  | 
CCN(C)C(=O)c1c(-c2nnc(C(C)(C)C)o2)nn(-c2ccc(Cl)cc2Cl)c1-c1ccc(Cl)cc1 | 11.5 |  | 
O=C(Nc1ccccc1)c1c(-c2nnc(C3(c4ccc(Cl)cc4)CC3)o2)nn(-c2ccc(Cl)cc2Cl)c1-c1ccc(Br)cc1 | 1.96 | > 10000 | > 5100
CC(C)(C)c1nnc(-c2nn(-c3ccc(Cl)cc3Cl)c(-c3ccc(Br)cc3)c2C(=O)Nc2ccccn2)o1 | 1.46 | 374 | 256

Source: ChEMBL document CHEMBL1153946, “Oxadiazole-diarylpyrazole 4-carboxamides as cannabinoid CB1 receptor ligands” (Bioorg Med Chem Lett, 2009)
